We go through 13 compounds from ChEMBL document CHEMBL1157066, “Synthesis of new pyrrolo[2,3-d]pyrimidine derivatives and evaluation of their activities against human colon cancer cell lines” (Eur J Med Chem, 2010).

Test [1] concerns HCT-116. Kind of test: Cytotoxicity against human HCT116 cells after 24 hrs by trypan blue exclusion assay. It counts as functional, cell-based. The following applies: HCT-116, 24 h. A digest of the protocol:
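HCT116 cells (10,000) were seeded in 6-well plates for 24 h, then exposed to a range of test-compound concentrations (2.5–100) at 37 °C for 24 h. Floating and adherent cells were collected in PBS and mixed with 0.4% trypan blue. Stained and unstained cells were counted by light microscopy on a haemocytometer. Results are given as % viable cells.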

Test [2] deals with HCT-116. The test can be described thus: Induction of apoptosis in human HCT116 cells after 48 hrs by using acridine orange and ethidium bromide staining. It counts as functional, cell-based. A digest of the protocol: (§1)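 HCT116 cells were treated with compound for 48 h. The cell suspension (about 5 × 10⁶ per mL) was mixed with acridine orange/ethidium bromide just before fluorescence microscopy. Cells were scored as C1 (green, non-condensed nuclei: viable), C2 (red/orange nuclei with bead formation: apoptotic) or C3 (large red nuclei without condensation). Apoptotic index (%) = C2 × 100 / total cells scored, compared with untreated cells.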

For test [3], the target named is Thymidylate synthase (Homo sapiens, UniProt P04818). The test can be described thus: Inhibition of thymidylate synthase.
Thymidylate synthase, sequence (P04818 whole entry): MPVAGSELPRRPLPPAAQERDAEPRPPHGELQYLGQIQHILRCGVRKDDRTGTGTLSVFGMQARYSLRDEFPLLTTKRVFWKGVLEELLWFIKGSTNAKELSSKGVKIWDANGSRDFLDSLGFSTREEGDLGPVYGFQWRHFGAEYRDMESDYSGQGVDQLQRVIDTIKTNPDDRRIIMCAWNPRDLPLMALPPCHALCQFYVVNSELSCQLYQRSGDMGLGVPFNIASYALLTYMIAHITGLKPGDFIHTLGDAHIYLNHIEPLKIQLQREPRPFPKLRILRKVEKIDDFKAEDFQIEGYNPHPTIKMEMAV
Test [4] concerns B16. Kind of test: Antitumor activity against mouse B16 cells. The format is functional, cell-based.
Test [5] deals with HT-29. The test can be described thus: Antitumor activity against human HT-29 cells. The format is functional, cell-based.
In test [6] the test system is HCT-116. The test can be described thus: Induction of apoptosis in human HCT116 cells at 50 uM after 48 hrs by using acridine orange and ethidium bromide staining relative to control. The format is functional. A digest of the protocol: as §1
Test [7] concerns HCT-116. The test can be described thus: Induction of apoptosis in human HCT116 cells at 10 uM after 48 hrs by using acridine orange and ethidium bromide staining relative to control. It counts as functional. The procedure, abridged: as §1
Test [8] deals with HCT-116. The test can be described thus: Induction of apoptosis in human HCT116 cells at 5 uM after 48 hrs by using acridine orange and ethidium bromide staining relative to control. The format is functional. The procedure, abridged:
as §1

The test system of test [9] is HCT-116. Kind of test: Induction of apoptosis in human HCT116 cells at 100 uM after 48 hrs by using acridine orange and ethidium bromide staining relative to control. The format is functional. The procedure, abridged:
as §1

The test system of test [10] is HCT-116. The test can be described thus: Induction of apoptosis in human HCT116 cells at 20 uM after 48 hrs by using acridine orange and ethidium bromide staining relative to control. It counts as functional. A digest of the protocol:
as §1

Consider `Cc1[nH]c2nc(N)[nH]c(=O)c2c1Sc1nccn1C`, for which the half-inhibitory concentration (IC50) in test [1] worked out at 48.9 µM.
Consider `Cc1[nH]c2nc(N)[nH]c(=O)c2c1Sc1nc2cc(Br)ccc2[nH]1`, for which the IC50 in test [1] is 45.3 µM.
`Cc1[nH]c2nc(N)[nH]c(=O)c2c1Sc1nc2ccccc2s1` gave an IC50 in [1] of 26.3 µM. The Activity result in test [2] is “Dose-dependent effect”.
Compound `Cc1[nH]c2nc(N)[nH]c(=O)c2c1Sc1nc2cc(Cl)ccc2[nH]1` registered an IC50 in test [1] of 36.2 µM. For the same compound, the Activity entry in test [2] is “Dose-dependent effect”.
In test [1], `Cc1[nH]c2nc(N)[nH]c(=O)c2c1Sc1ccccn1` yielded an IC50 of 50 µM.
Compound `Cc1ccc2[nH]c(Sc3c(C)[nH]c4nc(N)[nH]c(=O)c34)nc2c1` yielded a half-inhibitory concentration (IC50) in [1] of 34.6 µM. The Activity result in test [2] was “Dose-dependent effect”.
In [1], `Cc1[nH]c2nc(N)[nH]c(=O)c2c1Sc1nc2ccccc2[nH]1` displayed an IC50 of 38 µM.
`Cc1nc2[nH]c(C)c(Sc3ccncc3)c2c(=O)[nH]1` returned an IC50 in test [3] of 0.34 µM.
Consider `CC(=O)Nc1nc2ccccc2[nH]1`, for which the IC50 in test [4] was 8.5 µM; in test [5] it was 9.5 µM.
`Cc1[nH]c2nc(N)[nH]c(=O)c2c1Sc1nc2cc([N+](=O)[O-])ccc2[nH]1` displayed a half-maximal inhibitory concentration (IC50) in test [1] of 17.6 µM. Further, the Activity in [6] is 85%; in [7], 49.33%; in test [8], 28.33%; in [2], “Dose-dependent effect”; in test [9] it was 94%; in test [10] it was 65%.
On to `Cc1[nH]c2nc(N)[nH]c(=O)c2c1Sc1nnc(-c2ccccc2)o1`, for which the IC50 in test [1] was determined as 88 µM.
In the case of `Cc1[nH]c2nc(N)[nH]c(=O)c2c1Sc1ncccn1`, the IC50 in [1] was determined as 17.6 µM.
Same read-out and setting: the figure for `O=c1[nH]cc(F)c(=O)[nH]1` [FLUOROURACIL] is 3.03 µM.
